In ChEMBL document CHEMBL4118078, “Developing pyridazine-3-carboxamides to be CB2 agonists: The design, synthesis, structure-activity relationships and docking studies” (Eur J Med Chem, 2017):

Key:
[1] = molecular target: T1, Cannabinoid receptor 1 (Homo sapiens, UniProt P21554); assay: Agonist activity at CB1 receptor (unknown origin) expressed in CHO cells assessed as induction of calcium mobilization by fluo-4 AM dye-based fluorescence assay; type: functional, cell-based
[2] = organism: Homo sapiens; assay: Selectivity index, ratio of EC50 for CB1 receptor (unknown origin) to EC50 for CB2 receptor (unknown origin)
[3] = molecular target: T1, Cannabinoid receptor 1; assay: Antagonist activity at CB1 receptor (unknown origin) expressed in CHO cells assessed as inhibition of CP55940-induced calcium mobilization at 10 uM preincubated for 10 mins followed by CP55940-induction by fluo-4 AM dye-based fluorescence assay relative to SR141716A; type: functional, cell-based
Summary of the method: (§1)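 Cell-based calcium mobilization, antagonist mode, single-concentration screen at 10 µM against CB1 and CB2. SR141716A served as the antagonist-mode positive control.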

[4] = molecular target: T2, Cannabinoid receptor 2 (Homo sapiens, UniProt P34972); assay: Agonist activity at CB2 receptor (unknown origin) expressed in CHO cells assessed as induction of calcium mobilization by fluo-4 AM dye-based fluorescence assay; type: functional, cell-based
T2 sequence (P34972 whole entry): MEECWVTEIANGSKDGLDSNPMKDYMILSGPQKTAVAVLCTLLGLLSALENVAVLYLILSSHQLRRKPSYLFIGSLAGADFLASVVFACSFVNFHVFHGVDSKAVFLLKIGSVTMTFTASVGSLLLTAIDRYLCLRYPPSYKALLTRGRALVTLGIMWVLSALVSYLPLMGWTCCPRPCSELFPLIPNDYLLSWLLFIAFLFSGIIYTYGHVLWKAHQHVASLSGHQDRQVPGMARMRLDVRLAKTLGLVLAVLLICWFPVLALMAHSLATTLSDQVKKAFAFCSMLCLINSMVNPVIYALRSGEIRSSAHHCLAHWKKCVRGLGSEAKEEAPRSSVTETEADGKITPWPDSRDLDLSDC

[5] = molecular target: T1, Cannabinoid receptor 1; assay: Agonist activity at CB1 receptor (unknown origin) expressed in CHO cells assessed as induction of calcium mobilization at 10 uM by fluo-4 AM dye-based fluorescence assay relative to CP55940; type: functional, cell-based
[6] = molecular target: T2, Cannabinoid receptor 2; assay: Agonist activity at CB2 receptor (unknown origin) expressed in CHO cells assessed as induction of calcium mobilization at 10 uM by fluo-4 AM dye-based fluorescence assay relative to CP55940; type: functional, cell-based
[7] = molecular target: T2, Cannabinoid receptor 2; assay: Agonist activity at CB2 receptor (unknown origin) expressed in CHO cells assessed as induction of calcium mobilization by fluo-4 AM dye-based fluorescence assay relative to CP55940; type: functional, cell-based
Summary of the method: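 Cell-based calcium mobilization, agonist mode, with CP55940 as positive control. Compounds giving more than 50% activation in a single-concentration 10 µM primary screen were run in dose-response to derive EC50.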

[8] = molecular target: T2, Cannabinoid receptor 2; assay: Antagonist activity at CB2 receptor (unknown origin) expressed in CHO cells assessed as inhibition of CP55940-induced calcium mobilization at 10 uM preincubated for 10 mins followed by CP55940-induction by fluo-4 AM dye-based fluorescence assay relative to SR141716A; type: functional, cell-based; summary of the method: as §1

T1 sequence (P21554 whole entry): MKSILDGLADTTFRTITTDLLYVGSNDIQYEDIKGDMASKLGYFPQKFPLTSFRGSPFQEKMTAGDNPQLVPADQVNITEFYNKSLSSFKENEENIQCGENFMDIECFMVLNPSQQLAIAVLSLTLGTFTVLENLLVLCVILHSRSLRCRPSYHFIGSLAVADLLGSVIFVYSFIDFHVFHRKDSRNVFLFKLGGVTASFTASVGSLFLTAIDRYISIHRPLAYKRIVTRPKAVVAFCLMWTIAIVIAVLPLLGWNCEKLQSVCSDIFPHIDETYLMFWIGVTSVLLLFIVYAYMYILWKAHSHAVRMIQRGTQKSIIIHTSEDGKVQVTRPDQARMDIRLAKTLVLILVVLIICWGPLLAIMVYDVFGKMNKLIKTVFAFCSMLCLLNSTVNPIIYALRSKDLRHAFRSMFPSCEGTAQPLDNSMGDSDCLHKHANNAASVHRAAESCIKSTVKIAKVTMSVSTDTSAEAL

| Structure (SMILES) | EC50 [1] | Ratio EC50 [2] | inhibition [3] | EC50 [4] | Activity [5] | Activity [6] | Emax [7] | inhibition [8] |
| --- | --- | --- | --- | --- | --- | --- | --- | --- |
| CC(C)c1cc(NC2CCCC2)nnc1C(=O)NC1C2CC3CC(C2)CC1C3 (stereo not given) | > 10 µM | > 1750 | 38.2% | 0.0057 µM | 23.2% | 141% | 107% | – |
| CC(C)c1cc(N2CCCCC2)nnc1C(=O)NC1C2CC3CC(C2)CC1C3 (stereo not given) | > 10 µM | > 553 | 44.1% | 0.0181 µM | 16% | 114% | 140% | – |
| CC(C)c1cc(C(=O)NC2C3CC4CC(C3)CC2C4)nnc1NC1CCCCC1 (stereo not given) | > 10 µM | > 50 | 39.3% | 0.199 µM | 2.64% | 106% | 91% | – |
| CC(C)c1cc(NC2CC2)nnc1C(=O)NC1C2CC3CC(C2)CC1C3 (stereo not given) | > 10 µM | > 584 | – | 0.0171 µM | 7.48% | 119% | 117% | – |
| O=C(NC1CCCCC1)c1ccc(N2CCOCC2)nn1 | > 10 µM | – | – | > 10 µM | -3.69% | 17.7% | – | 16.3% |
| CC(C)c1cc(NC2CCCC2)nnc1C(=O)NC12CC3CC(CC(C3)C1)C2 | > 10 µM | > 33 | 44.5% | 0.301 µM | 19.5% | 95.5% | 80% | – |
| CC(C)c1cc(C(=O)NC2C3CC4CC(C3)CC2C4)nnc1N1CCCCC1 (stereo not given) | > 10 µM | > 3 | -3.84% | 3.45 µM | -1.23% | 63% | 106% | – |
| CC(C)c1cc(C(=O)NC2C3CC4CC(C3)CC2C4)nnc1NCC1CC1 (stereo not given) | 6.05 µM | 36 | – | 0.167 µM | 39.3% | 113% | 109% | – |
| CC(C)c1cc(C(=O)NC2C3CC4CC(C3)CC2C4)nnc1NCCO (stereo not given) | > 10 µM | > 100 | 1.87% | 0.0999 µM | -0.906% | 124% | 127% | – |
| CC(C)c1cc(NCCO)nnc1C(=O)NC1CCCCC1 | > 10 µM | > 12 | – | 0.842 µM | 14.8% | 91.1% | 81% | – |
| CC(C)c1cc(C(=O)NC2CCCCC2)nnc1N1CCOCC1 | > 10 µM | > 10 | -8.12% | 0.97 µM | -4.03% | 107% | 99% | – |
| O=C(NC1C2CC3CC(C2)CC1C3)c1ccc(N2CCOCC2)nn1 (stereo not given) | > 10 µM | > 1 | 17.7% | 8.42 µM | 3.24% | 63.2% | 79% | – |
| CCCCNc1nnc(C(=O)NC2C3CC4CC(C3)CC2C4)cc1C(C)C (stereo not given) | 2.61 µM | 27 | – | 0.0962 µM | 89.3% | 97.1% | 93% | – |
| O=C(NC12CC3CC(CC(C3)C1)C2)c1ccc(N2CCOCC2)nn1 | > 10 µM | – | – | > 10 µM | -4.49% | 33.7% | – | 25.8% |
| CC(C)c1cc(NCC2CC2)nnc1C(=O)NC1C2CC3CC(C2)CC1C3 (stereo not given) | > 10 µM | > 210 | 22.1% | 0.0477 µM | 31.3% | 125% | 135% | – |
| CC(C)c1cc(NC2CCCCC2)nnc1C(=O)NC1C2CC3CC(C2)CC1C3 (stereo not given) | > 10 µM | > 25 | – | 0.398 µM | -0.238% | 119% | 81% | – |
| CC(C)c1cc(NCCO)nnc1C(=O)NC12CC3CC(CC(C3)C1)C2 | > 10 µM | > 235 | – | 0.0426 µM | 13.4% | 125% | 114% | – |
| CC(C)c1cc(NC2CCCC2)nnc1C(=O)NC1CCCCC1 | > 10 µM | > 30 | – | 0.338 µM | 9.48% | 87.5% | 78% | – |
| CCCCNc1cc(C(C)C)c(C(=O)NC2C3CC4CC(C3)CC2C4)nn1 (stereo not given) | > 10 µM | > 203 | – | 0.0494 µM | 13.7% | 91.4% | 108% | – |
| CC(C)c1cc(NC(C)C(C)C)nnc1C(=O)NC1C2CC3CC(C2)CC1C3 (stereo not given) | > 10 µM | > 3 | 7.68% | 2.94 µM | 10.7% | 82% | 77% | – |
| CC(C)c1cc(C(=O)NC2C3CC4CC(C3)CC2C4)nnc1N1CCOCC1 (stereo not given) | > 10 µM | > 25 | 1.8% | 0.403 µM | -0.267% | 107% | 105% | – |
| CCCCNc1cc(C(C)C)c(C(=O)NC23CC4CC(CC(C4)C2)C3)nn1 | 10 µM | > 63 | – | 0.159 µM | 10.7% | 64% | 76% | – |
| O=C(NCC1CCOCC1)c1cnc(Nc2ccc(Cl)cc2Cl)nc1C(F)(F)F [GW842166X] | > 10 µM | > 29 | 11.8% | – | 18.2% | 129% | – | – |
| CC(C)c1cc(Nc2cccc(Cl)c2)nnc1C(=O)NC1C2CC3CC(C2)CC1C3 (stereo not given) | > 10 µM | > 1 | – | 6.7 µM | -6.45% | 48% | 77% | 44.3% |
| CC(C)c1cc(N2CCOCC2)nnc1C(=O)NC1CCCCC1 | > 10 µM | > 17 | -9.42% | 0.594 µM | 6.25% | 87.2% | 91% | – |
| CC(C)c1cc(NCCO)nnc1C(=O)NC1C2CC3CC(C2)CC1C3 (stereo not given) | > 10 µM | > 2020 | -8.39% | 0.00496 µM | 17.4% | 137% | 94% | – |
| CC(C)c1cc(N2CCOCC2)nnc1C(=O)NC12CC3CC(CC(C3)C1)C2 | > 10 µM | > 25 | 16.9% | 0.396 µM | 3.8% | 117% | 93% | – |
| CC(C)c1cc(C(=O)NC23CC4CC(CC(C4)C2)C3)nnc1N1CCOCC1 | > 10 µM | > 29 | – | 0.349 µM | -2.98% | 101% | 125% | – |
